The results in this text go back to ChEMBL document CHEMBL1127367, “Antiproliferative properties of polyamine analogues: a structure-activity study” (J Med Chem, 1994).

The structures appear in SMILES notation.

Assay [1] addresses T1, S-adenosylmethionine decarboxylase proenzyme 1 (Mus musculus) (UniProt P0DMN7).
T1 sequence (whole entry): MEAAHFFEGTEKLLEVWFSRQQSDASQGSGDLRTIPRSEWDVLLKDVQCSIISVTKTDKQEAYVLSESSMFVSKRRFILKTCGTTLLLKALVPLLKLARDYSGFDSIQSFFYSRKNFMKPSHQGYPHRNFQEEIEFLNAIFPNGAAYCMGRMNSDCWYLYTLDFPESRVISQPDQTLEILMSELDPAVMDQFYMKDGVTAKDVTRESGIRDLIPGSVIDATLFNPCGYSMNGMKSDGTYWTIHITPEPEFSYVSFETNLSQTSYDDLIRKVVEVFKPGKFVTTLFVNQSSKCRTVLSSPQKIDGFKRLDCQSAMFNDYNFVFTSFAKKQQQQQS
Kind of assay: Inhibition of S-Adenosyl-methionine decarboxylase (AdoMetDC) activity. In kind it is functional. Further details: concentration or dose not given beside the values.

Assay [2] deals with L1210. Kind of assay: Compound was evaluated for its impact on spermidine levels after 48 hr at concentration 10 uM. The class given is functional, Mus musculus. The method in brief: (§1)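 L1210 suspension cultures were grown in RPMI-1640 with 10% NuSerum, 2% HEPES-MOPS and 1 mM aminoguanidine (37 °C, 5% CO2). Log-phase cells were treated for 48 h, then washed twice in cold RPMI-1640 and pelleted. Pellets were extracted with 0.6 N perchloric acid, and supernatants were held at −20 °C until HPLC. Polyamine levels are given as % of untreated controls.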

Assay [3] deals with T2, Ornithine decarboxylase (Mus musculus) (UniProt P00860).
T2 sequence (whole entry): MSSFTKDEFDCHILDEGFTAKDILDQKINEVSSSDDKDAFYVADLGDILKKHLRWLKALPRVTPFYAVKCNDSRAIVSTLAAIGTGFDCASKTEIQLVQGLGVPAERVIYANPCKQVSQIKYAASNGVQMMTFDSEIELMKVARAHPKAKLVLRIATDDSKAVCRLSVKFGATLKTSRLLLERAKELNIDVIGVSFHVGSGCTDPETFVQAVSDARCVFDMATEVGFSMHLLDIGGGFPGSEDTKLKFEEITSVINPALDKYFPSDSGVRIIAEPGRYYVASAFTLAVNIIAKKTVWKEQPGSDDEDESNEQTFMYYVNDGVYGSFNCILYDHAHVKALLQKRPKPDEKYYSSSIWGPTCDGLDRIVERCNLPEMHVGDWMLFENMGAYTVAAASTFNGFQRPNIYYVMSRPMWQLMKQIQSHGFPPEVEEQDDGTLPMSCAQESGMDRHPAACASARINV
Kind of assay: Inhibition of ornithine decarboxylase (ODC) activity. In kind it is functional. Further details: concentration or dose not given beside the values.

The test system of assay [4] is L1210. Kind of assay: Compound was evaluated for its impact on putrescine (Put) levels after 48 hr at concentration 10 uM. In kind it is functional, Mus musculus. Summed up: as §1
Assay [5] relates to L1210. The assay is described as follows: In vitro inhibition of L1210 growth after 96 hours. The class given is functional, cell-based. The note with it: Mus musculus, L1210, 96 h. Summed up: (§2)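 Log-phase L1210 cultures (0.5–1.0 × 10^5 cells/mL) treated with analogue diluted in sterile water and filter-sterilized. After 48 h, cells were reseeded and grown a further 48 h for the 96 h point. Cells counted by Coulter counter. % growth = (treated − inoculum)/(untreated − inoculum) × 100.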

The test system of assay [6] is L1210. Kind of assay: Compound was evaluated for its impact on spermidine levels after 48 hr at concentration 2 uM. The class given is functional, Mus musculus. The method in brief:
as §1

The test system of assay [7] is L1210. Kind of assay: Compound was evaluated for its impact on spermine levels after 48 hr at concentration 0.4 uM. The class given is functional, Mus musculus. The method in brief: (§3)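 Murine L1210 leukemia cells in log-phase suspension (RPMI-1640, 10% NuSerum, 2% HEPES-MOPS, 1 mM aminoguanidine, 37 °C, 5% CO2) exposed to analogue for 48 h. Cells washed twice in cold RPMI-1640, extracted with 0.6 N perchloric acid, and polyamines quantified by HPLC. Spermine is reported as % of untreated control.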

For assay [8], the system named is L1210. Kind of assay: Compound was evaluated for its impact on spermine levels after 48 hr at concentration 10 uM. The class given is functional, Mus musculus. The method in brief: as §3
For assay [9], the system named is L1210. The assay is described as follows: Compound was evaluated for its impact on putrescine (Put) levels after 48 hr at concentration 0.4 uM. In kind it is functional, Mus musculus. Summed up:
as §1

Assay [10] relates to L1210. The assay is described as follows: Inhibition of radiolabeled spermidine uptake into L1210 cells in vitro. In kind it is functional, cell-based, Mus musculus.
For assay [11], the system named is L1210. The assay is described as follows: Compound was evaluated for its impact on putrescine (Put) levels after 48 hr at concentration 2 uM. In kind it is functional, Mus musculus. The method in brief:
as §1

The subject of assay [12] is L1210. The assay is described as follows: In vitro inhibition of L1210 growth after 48 hours. The class given is functional, cell-based. Particulars: Mus musculus, L1210, 48 h. Summed up: as §2
The test system of assay [13] is L1210. The assay is described as follows: Compound was evaluated for its impact on spermidine levels after 48 hr at concentration 0.4 uM. In kind it is functional, Mus musculus. The method in brief: as §1
Assay [14] has as its system L1210. The assay is described as follows: Compound was evaluated for its impact on spermine levels after 48 hr at concentration 2 uM. In kind it is functional, Mus musculus. The method in brief:
as §3

The IC50 is the concentration that gives 50% inhibition. As usually defined, the Ki is a measure of affinity in units of concentration, obtained from inhibition or displacement. For `CCNCCCCNCCCCNCCCCNC(C)(C)C`, the Activity was 81% in assay [1] and 79% in assay [3]. The Polyamine amounted to 10% in the assay on L1210 [2]; 0% in the assay on L1210 [4]; 68% in the assay on L1210 [6]; 75% with L1210 [7]; 77% with L1210 [8]; 133% with L1210 [9]. In addition, the Polyamine in the assay on L1210 [11] stood at 78%; in the assay with L1210 [13], 96%; in the assay with L1210 [14] it was 63%. The IC50 with L1210 [5] is 30 nM; in the assay with L1210 [12] it was 400 nM. This molecule also had a Ki in the assay with L1210 [10] of 3000 nM.
